pIC50: −log10 of the molar value.
Assays:
[1] = system: HeLa; test: Cytotoxicity against human HeLa cells assessed as reduction in optical density by MTT assay relative to control; assay type: functional, cell-based
Method in brief: (§1)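 MTT assay read as optical density. IC50 is the concentration that cut optical density of treated cells by 50% relative to untreated cells. Values are means of three independent determinations.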

[2] = Cytotoxicity against human SMMC-7404 cells assessed as reduction in optical density by MTT assay relative to control; assay type: functional, cell-based; method in brief: as §1

Structure (SMILES) | pIC50 [1] | pIC50 [2]
C[C@]12CC[C@H](O)CC1=CC[C@@H]1[C@@H]2CC[C@]2(C)NC(=O)CC[C@@H]12 | 4.18 | < 3.70
C[C@]12CC/C(=N\NC(N)=S)C=C1/C(=N\NC(N)=S)C[C@@H]1[C@@H]2CC[C@]2(C)NC(=O)CC[C@@H]12 | 4.54 | 4.09
C[C@]12CC/C(=N/O)CC1/C(=N\O)C[C@@H]1[C@@H]2CC[C@]2(C)NC(=O)CC[C@@H]12 (stereo partly drawn) | 4.12 | 3.74
CC(=O)O[C@H]1CC[C@@]2(C)C(=CC[C@@H]3[C@@H]2CC[C@]2(C)NC(=O)CC[C@@H]32)C1 | 4.42 | < 3.70
C[C@]12CCC(=O)C=C1C(=O)C[C@@H]1[C@@H]2CC[C@]2(C)NC(=O)CC[C@@H]12 | 3.99 | < 3.70
C[C@]12CCC(O)C=C1C(O)C[C@@H]1[C@@H]2CC[C@]2(C)NC(=O)CC[C@@H]12 (stereo partly drawn) | 4.73 | < 3.70
C[C@]12CC/C(=N/O)C=C1/C(=N\O)C[C@@H]1[C@@H]2CC[C@]2(C)NC(=O)CC[C@@H]12 | 4.82 | < 3.70
C[C@]12CCC(=O)CC1C(=O)C[C@@H]1[C@@H]2CC[C@]2(C)NC(=O)CC[C@@H]12 (stereo partly drawn) | 4.27 | 4.22
C[C@]12CCC(O)CC1C(O)C[C@@H]1[C@@H]2CC[C@]2(C)NC(=O)CC[C@@H]12 (stereo partly drawn) | 4.85 | 3.91
